According to article PMC4530033 (Journal of immunology (Baltimore, Md. : 1950), 2015):

Columns and labels:
[1] = tested on: metastatic human CRC cells; assay: Cell growth / viability; format: cell-based
DNMT3a = DNMT3a (Homo sapiens, UniProt Q9Y6K1); assay: DNMT enzymatic activity in vitro; format: biochemical; settings: recombinant DNMT3a; 10-dose, 3-fold serial dilutions starting at 10 μM
Method in brief: (§1)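 Recombinant human enzyme with ³H-S-adenosylmethionine as substrate. Test compound was run at 10 doses, 3-fold serial dilution from 10 μM. […] Activity was plotted against concentration and IC50 fitted by curve regression. Three independent assays used three compound lots.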

[2] = tested on: LS411N-5FU-R and SW620-5FU-R cells; assay: Sensitization to FasL-induced apoptosis; format: cell-based, human; settings: sublethal doses plus FasL, 24h
DNMT3b = DNMT3b (Homo sapiens, UniProt Q9UBC3); assay: DNMT enzymatic activity in vitro; format: biochemical; settings: recombinant DNMT3b; 10-dose, 3-fold serial dilutions starting at 10 μM
Method in brief: as §1

LS411N and SW620 cells [3] = assay: Global H3K9 methylation by Western blot of histone acidic extracts; format: cell-based, human; settings: 2 days
Method in brief: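 Cells were exposed to test compound at several concentrations for 2 days. Lysis buffer was 20 mM Tris-HCl pH 8, 150 mM NaCl, 5 mM EDTA, 0.5% NP-40 with protease inhibitors, for 30 min. After centrifugation the pellet went into 0.1M HCl on ice for 30 min. The acid extract was neutralised with Tris-HCl pH 9.0, blotted for H3K9me2/H3K9me3, and reprobed for total H3 as normaliser.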

[4] = tested on: LS411N-5FU-R and SW620-5FU-R cells; assay: Sensitization to Drozitumab-induced apoptosis; format: cell-based, human; settings: verticillin A 20 nM, Drozitumab 500 ng/ml, 24h
Method in brief: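 Cells were given test compound (20 nM), drozitumab (500 ng/ml) or both for 24 h. Floating and adherent cells were pooled and stained with Annexin V and PI, then read by flow cytometry. % apoptotic death = % Annexin V⁺PI⁺ of treated minus untreated control (mean, SD).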

DNMT1 = DNMT1 (Homo sapiens, UniProt P26358); assay: DNMT enzymatic activity in vitro; format: biochemical; settings: recombinant DNMT1; 10-dose, 3-fold serial dilutions starting at 10 μM
Sequence of DNMT1 (P26358 whole entry, species assumed): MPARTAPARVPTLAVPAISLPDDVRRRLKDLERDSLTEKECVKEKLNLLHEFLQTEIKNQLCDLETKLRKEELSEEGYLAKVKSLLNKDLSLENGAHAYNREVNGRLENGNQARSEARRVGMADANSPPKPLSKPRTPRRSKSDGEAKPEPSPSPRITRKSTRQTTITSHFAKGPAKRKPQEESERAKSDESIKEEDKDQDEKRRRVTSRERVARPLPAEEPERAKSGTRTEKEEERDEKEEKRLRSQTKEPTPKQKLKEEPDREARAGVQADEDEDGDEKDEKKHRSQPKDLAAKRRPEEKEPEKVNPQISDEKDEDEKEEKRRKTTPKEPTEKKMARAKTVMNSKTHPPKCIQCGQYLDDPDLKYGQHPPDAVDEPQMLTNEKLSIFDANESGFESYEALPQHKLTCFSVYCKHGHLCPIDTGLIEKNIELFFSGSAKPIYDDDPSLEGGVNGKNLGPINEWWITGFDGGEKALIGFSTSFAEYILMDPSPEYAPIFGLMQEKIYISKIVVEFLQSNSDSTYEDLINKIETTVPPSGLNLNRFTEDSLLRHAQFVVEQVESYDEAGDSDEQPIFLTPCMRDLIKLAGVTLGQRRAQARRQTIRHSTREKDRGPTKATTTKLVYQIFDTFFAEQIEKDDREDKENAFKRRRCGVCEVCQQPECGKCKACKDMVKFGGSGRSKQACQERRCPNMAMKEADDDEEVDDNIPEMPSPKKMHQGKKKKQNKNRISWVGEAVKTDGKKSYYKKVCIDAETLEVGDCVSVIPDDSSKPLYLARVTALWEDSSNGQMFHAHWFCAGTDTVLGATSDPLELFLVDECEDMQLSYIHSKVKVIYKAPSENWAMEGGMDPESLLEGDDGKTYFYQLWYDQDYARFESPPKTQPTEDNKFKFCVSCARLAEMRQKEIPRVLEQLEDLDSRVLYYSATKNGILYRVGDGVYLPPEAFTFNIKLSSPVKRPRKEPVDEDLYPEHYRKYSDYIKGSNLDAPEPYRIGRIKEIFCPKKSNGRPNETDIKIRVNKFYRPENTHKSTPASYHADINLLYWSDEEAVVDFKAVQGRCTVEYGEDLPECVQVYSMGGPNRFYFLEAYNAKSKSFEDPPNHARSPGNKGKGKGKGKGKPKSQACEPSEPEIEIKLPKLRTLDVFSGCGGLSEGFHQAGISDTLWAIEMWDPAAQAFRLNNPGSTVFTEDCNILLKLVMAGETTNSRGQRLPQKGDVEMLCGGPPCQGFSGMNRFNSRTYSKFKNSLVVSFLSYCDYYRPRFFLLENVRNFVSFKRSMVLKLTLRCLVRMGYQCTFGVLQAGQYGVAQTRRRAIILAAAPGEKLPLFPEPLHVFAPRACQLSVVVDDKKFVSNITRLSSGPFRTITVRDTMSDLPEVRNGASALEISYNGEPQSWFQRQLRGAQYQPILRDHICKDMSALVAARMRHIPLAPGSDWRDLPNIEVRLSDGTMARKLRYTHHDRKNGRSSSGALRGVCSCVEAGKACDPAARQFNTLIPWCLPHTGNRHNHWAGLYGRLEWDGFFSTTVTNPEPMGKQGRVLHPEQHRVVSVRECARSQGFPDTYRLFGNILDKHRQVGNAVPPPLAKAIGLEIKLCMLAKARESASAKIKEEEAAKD
Method in brief: as §1

[5] = Mouse serum liver enzyme profiles; format: in vivo; settings: at the efficacious dose (1 mg/kg i.v.); preliminary assays
[6] = tested on: LS411N-5FU-R and SW620-5FU-R cells; assay: Fas expression; format: cell-based, human; settings: 20 nM, 2 days
Method in brief: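 Cells were cultured with or without 20 nM test compound for 2 days. Surface Fas was measured by flow cytometry with a Fas-specific mAb against an IgG isotype control, quantified as MFI (mean, SD). Fas mRNA in SW620-5FU-R was measured by real-time RT-PCR.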

SW620 and SW480 cells = assay: ChIP analysis of the FAS promoter region; format: cell-based, human; settings: 2 days
Method in brief: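 Cells (SW620 given 50 nM test compound for H3K9me3 and RNA Pol II; SW480 and SW620 for H3K9ac) treated 2 days. ChIP followed the kit manufacturer's protocol with anti-H3K9me3, anti-H3K9ac or anti-RNA Pol II, and IgG as the negative control. The FAS promoter ChIP 1 region was read by semi-quantitative PCR and by real-time PCR, against 2 ng genomic DNA set at 1.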

LS411N and SW620 cells [7] = assay: BNIP3 promoter DNA methylation by methylation specific-PCR; format: cell-based, human; settings: 3 days
Method in brief: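 Cells were exposed to test compound at several concentrations for 3 days. Methylation status of the BNIP3 promoter CpG island was then assessed by methylation-specific PCR, with separate primers for the unmethylated and methylated forms.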

[8] = tested on: SW620-5FU-R and LS411N-5FU-R cells; assay: Cell surface DR4 and DR5 expression by flow cytometry; format: cell-based, human; settings: 2 days
Method in brief: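 Cells were plated at 1×10^5 per well and exposed to 0, 20 or 50 nM test compound. They were then stained with anti-DR4 (TRAIL-R1) or anti-DR5 (TRAIL-R2) antibodies and analysed by flow cytometry.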

Sequence of DNMT3a (Q9Y6K1 whole entry, looked up, species assumed): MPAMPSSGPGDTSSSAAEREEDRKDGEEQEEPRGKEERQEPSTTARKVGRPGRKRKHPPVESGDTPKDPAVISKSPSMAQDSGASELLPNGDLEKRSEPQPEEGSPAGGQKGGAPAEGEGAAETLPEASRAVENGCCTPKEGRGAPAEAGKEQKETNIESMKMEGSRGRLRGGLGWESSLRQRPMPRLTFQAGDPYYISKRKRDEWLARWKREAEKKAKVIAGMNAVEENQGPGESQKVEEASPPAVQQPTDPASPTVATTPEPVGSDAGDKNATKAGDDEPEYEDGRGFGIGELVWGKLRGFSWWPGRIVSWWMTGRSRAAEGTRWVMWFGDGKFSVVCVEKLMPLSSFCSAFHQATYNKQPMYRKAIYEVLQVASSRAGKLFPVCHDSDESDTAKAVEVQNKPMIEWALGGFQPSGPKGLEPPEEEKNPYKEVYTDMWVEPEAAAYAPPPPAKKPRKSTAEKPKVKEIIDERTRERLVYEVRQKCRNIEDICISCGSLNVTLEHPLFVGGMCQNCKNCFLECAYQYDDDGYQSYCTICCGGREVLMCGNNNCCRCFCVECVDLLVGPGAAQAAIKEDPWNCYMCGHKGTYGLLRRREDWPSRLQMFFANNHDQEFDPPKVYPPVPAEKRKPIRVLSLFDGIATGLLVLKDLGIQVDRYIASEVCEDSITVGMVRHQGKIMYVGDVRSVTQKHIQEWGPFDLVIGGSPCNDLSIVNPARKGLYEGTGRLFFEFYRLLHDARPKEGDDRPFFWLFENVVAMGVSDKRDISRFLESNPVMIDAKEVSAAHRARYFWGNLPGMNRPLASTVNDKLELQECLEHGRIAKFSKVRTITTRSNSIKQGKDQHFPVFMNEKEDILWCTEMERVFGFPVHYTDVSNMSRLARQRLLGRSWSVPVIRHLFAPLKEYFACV

| SMILES | sensitivity of 5-FU-resistant human CRC cells to verticillin A ([1]; 5-FU-resistant cells versus parent cell lines (Fig. S2B)) | dose effective in suppression of metastatic human CRC cell growth ([1]; relatively high dose) | effect on DNMT3a enzymatic activity (DNMT3a) | sensitization of tumor cells to FasL-induced apoptosis [2] | effect on DNMT3b enzymatic activity (DNMT3b) | H3K9me2 and H3K9me3 levels (LS411N and SW620 cells [3]) | cell sensitivity to Drozitumab [4] | effect on DNMT1 enzymatic activity (DNMT1) | liver toxicity [5] | cell surface Fas receptor level ([6]; LS411N-5FU-R and SW620-5FU-R cells, flow cytometry) | Fas mRNA level ([6]; SW620-5FU-R cells, real time RT-PCR) | H3K9ac level in the FAS promoter region (SW620 and SW480 cells; SW480 cells) | H3K9me3 level in the FAS promoter region (SW620 and SW480 cells; SW620 cells, 50 nM) | RNA Pol II level in the FAS promoter region (SW620 and SW480 cells; SW620 cells, 50 nM) | H3K9ac level in the FAS promoter region (SW620 and SW480 cells; SW620 cells, increase) | DNA demethylation of the BNIP3 promoter region (LS411N and SW620 cells [7]) | DR4 expression [8] | DR5 expression level [8] |
| --- | --- | --- | --- | --- | --- | --- | --- | --- | --- | --- | --- | --- | --- | --- | --- | --- | --- | --- |
| CN1C(=O)[C@]23SS[C@@]1(C)C(=O)N2[C@H]1Nc2ccccc2[C@@]1([C@@]12c4ccccc4N[C@@H]1N1C(=O)[C@@]4(C)SS[C@]1(C(=O)N4C)[C@H]2O)[C@@H]3O [Verticillin A, verticillin A] | as sensitive to verticillin A as the parent cell lines | 100 nM | no inhibitory effect | significantly greater efficacy than either decitabine or vorinostat | no inhibitory effect | diminished | significantly increased | no inhibitory effect | minimal liver toxicity | significantly increased | significantly increased | dramatically increased | decreased | did not identify an increase | at a low degree | did not result in DNA demethylation | did not alter | increased |
| Nc1ncn([C@H]2C[C@H](O)[C@@H](CO)O2)c(=O)n1 [decitabine] | – | – | – | to a small degree | – | – | – | – | – | – | – | – | – | – | – | – | – | – |
| O=C(CCCCCCC(=O)Nc1ccccc1)NO [vorinostat] | – | – | – | to a small degree | – | – | – | – | – | – | – | – | – | – | – | – | – | – |
